Test results from PMC7744997 (Clinical Infectious Diseases: An Official Publication of …, 2020).

Experiment: Laboratory safety in RSV-infected infants
Format: in vivo, human
Outline: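 Clinical laboratory tests were run in RSV-infected infants (>1 to ≤24 months) given oral drug or placebo once daily for 7 days. Abnormalities were graded with the DMID Pediatric Toxicity Tables (November 2007 version). Patients were followed for 28 days after randomisation.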

CS(=O)(=O)CCCn1c(Cn2c(=O)n(CC(F)(F)F)c3ccncc32)cc2cc(Cl)ccc21 [JNJ-53718678]
1 (11) no. (%): Lymphocytes/leukocytes: Below (treatment-emergent nongraded abnormality) (Mid (cohorts 1b,2b,3b), n=9) | Monocytes/leukocytes: Below (treatment-emergent nongraded abnormality) (Mid (cohorts 1b,2b,3b), n=9) | Neutrophils/leukocytes: Above (treatment-emergent nongraded abnormality) (Mid (cohorts 1b,2b,3b), n=9)
0 no. (%): Chloride: Below (treatment-emergent nongraded abnormality) (Low (cohorts 1a,2a,3a), n=12) | Eosinophils: Below (treatment-emergent nongraded abnormality) (Low (cohorts 1a,2a,3a), n=12) | Erythrocytes: Below (treatment-emergent nongraded abnormality) (Low (cohorts 1a,2a,3a), n=12) | Hemoglobin Grade 2 (treatment-emergent worst toxicity grade) (Low (cohorts 1a,2a,3a), n=12) | Hyperkalemia Grade 2 (treatment-emergent worst toxicity grade) (Low (cohorts 1a,2a,3a), n=12) | Hypoglycemia Grade 1 (treatment-emergent worst toxicity grade) (Low (cohorts 1a,2a,3a), n=12) | Lymphocytes: Below (treatment-emergent nongraded abnormality) (Low (cohorts 1a,2a,3a), n=12) | Eosinophils/leukocytes: Below (treatment-emergent nongraded abnormality) (Mid (cohorts 1b,2b,3b), n=9) | Eosinophils: Below (treatment-emergent nongraded abnormality) (Mid (cohorts 1b,2b,3b), n=11) | Lymphocytes: Below (treatment-emergent nongraded abnormality) (Mid (cohorts 1b,2b,3b), n=11) | Hypoglycemia Grade 1 (treatment-emergent worst toxicity grade) (Mid (cohorts 1b,2b,3b), n=12) | Hyponatremia Grade 2 (treatment-emergent worst toxicity grade) (Mid (cohorts 1b,2b,3b), n=12) | Urea: Above (treatment-emergent nongraded abnormality) (Mid (cohorts 1b,2b,3b), n=12) | Urea: Above (treatment-emergent nongraded abnormality) (Mid-high (cohort 1c), n=3) | Urea: Below (treatment-emergent nongraded abnormality) (Mid-high (cohort 1c), n=3) | Alkaline phosphatase: Above (treatment-emergent nongraded abnormality) (Mid-high (cohort 1c), n=4) | Bicarbonate: Above (treatment-emergent nongraded abnormality) (Mid-high (cohort 1c), n=4) | Chloride: Below (treatment-emergent nongraded abnormality) (Mid-high (cohort 1c), n=4) | Eosinophils: Below (treatment-emergent nongraded abnormality) (Mid-high (cohort 1c), n=4) | Erythrocytes: Below (treatment-emergent nongraded abnormality) (Mid-high (cohort 1c), n=4) | Hemoglobin Grade 1 (treatment-emergent worst toxicity grade) (Mid-high (cohort 1c), n=4) | Hemoglobin Grade 2 (treatment-emergent worst toxicity grade) (Mid-high (cohort 1c), n=4) | Hyperkalemia Grade 2 (treatment-emergent worst toxicity grade) (Mid-high (cohort 1c), n=4) | Hypoglycemia Grade 1 (treatment-emergent worst toxicity grade) (Mid-high (cohort 1c), n=4) | Leukocytes: Above (treatment-emergent nongraded abnormality) (Mid-high (cohort 1c), n=4) | Lymphocytes/leukocytes: Above (treatment-emergent nongraded abnormality) (Mid-high (cohort 1c), n=4) | Lymphocytes/leukocytes: Below (treatment-emergent nongraded abnormality) (Mid-high (cohort 1c), n=4) | Lymphocytes: Below (treatment-emergent nongraded abnormality) (Mid-high (cohort 1c), n=4) | Monocytes/leukocytes: Above (treatment-emergent nongraded abnormality) (Mid-high (cohort 1c), n=4) | Monocytes/leukocytes: Below (treatment-emergent nongraded abnormality) (Mid-high (cohort 1c), n=4) | Neutrophils/leukocytes: Above (treatment-emergent nongraded abnormality) (Mid-high (cohort 1c), n=4) | Neutrophils/leukocytes: Below (treatment-emergent nongraded abnormality) (Mid-high (cohort 1c), n=4)
1 (8.3) no. (%): Hyperkalemia Grade 2 (treatment-emergent worst toxicity grade) (Mid (cohorts 1b,2b,3b), n=12)
2 (18) no. (%): Eosinophils: Above (treatment-emergent nongraded abnormality) (Mid (cohorts 1b,2b,3b), n=11) | Lymphocytes: Above (treatment-emergent nongraded abnormality) (Mid (cohorts 1b,2b,3b), n=11)
2 (17) no. (%): Lymphocytes: Above (treatment-emergent nongraded abnormality) (Low (cohorts 1a,2a,3a), n=12) | Alkaline phosphatase: Below (treatment-emergent nongraded abnormality) (Mid (cohorts 1b,2b,3b), n=12) | Bicarbonate: Above (treatment-emergent nongraded abnormality) (Mid (cohorts 1b,2b,3b), n=12) | Bicarbonate: Below (treatment-emergent nongraded abnormality) (Mid (cohorts 1b,2b,3b), n=12) | Chloride: Above (treatment-emergent nongraded abnormality) (Mid (cohorts 1b,2b,3b), n=12) | Erythrocytes: Below (treatment-emergent nongraded abnormality) (Mid (cohorts 1b,2b,3b), n=12) | Leukocytes: Above (treatment-emergent nongraded abnormality) (Mid (cohorts 1b,2b,3b), n=12)
2 (50) no. (%): Chloride: Above (treatment-emergent nongraded abnormality) (Mid-high (cohort 1c), n=4) | Erythrocytes: Above (treatment-emergent nongraded abnormality) (Mid-high (cohort 1c), n=4) | Hyperkalemia Grade 1 (treatment-emergent worst toxicity grade) (Mid-high (cohort 1c), n=4)
4 (33) no. (%): Eosinophils: Above (treatment-emergent nongraded abnormality) (Low (cohorts 1a,2a,3a), n=12) | Hyperkalemia Grade 1 (treatment-emergent worst toxicity grade) (Low (cohorts 1a,2a,3a), n=12) | Urea: Below (treatment-emergent nongraded abnormality) (Mid (cohorts 1b,2b,3b), n=12)
1 (8) no. (%): Chloride: Above (treatment-emergent nongraded abnormality) (Low (cohorts 1a,2a,3a), n=12) | Erythrocytes: Above (treatment-emergent nongraded abnormality) (Low (cohorts 1a,2a,3a), n=12) | Hemoglobin Grade 1 (treatment-emergent worst toxicity grade) (Low (cohorts 1a,2a,3a), n=12) | Hyponatremia Grade 2 (treatment-emergent worst toxicity grade) (Low (cohorts 1a,2a,3a), n=12) | Leukocytes: Above (treatment-emergent nongraded abnormality) (Low (cohorts 1a,2a,3a), n=12) | Alkaline phosphatase: Above (treatment-emergent nongraded abnormality) (Mid (cohorts 1b,2b,3b), n=12) | Chloride: Below (treatment-emergent nongraded abnormality) (Mid (cohorts 1b,2b,3b), n=12) | Erythrocytes: Above (treatment-emergent nongraded abnormality) (Mid (cohorts 1b,2b,3b), n=12) | Hemoglobin Grade 1 (treatment-emergent worst toxicity grade) (Mid (cohorts 1b,2b,3b), n=12) | Hemoglobin Grade 2 (treatment-emergent worst toxicity grade) (Mid (cohorts 1b,2b,3b), n=12)
1 (25) no. (%): Alkaline phosphatase: Below (treatment-emergent nongraded abnormality) (Mid-high (cohort 1c), n=4) | Bicarbonate: Below (treatment-emergent nongraded abnormality) (Mid-high (cohort 1c), n=4) | Eosinophils/leukocytes: Above (treatment-emergent nongraded abnormality) (Mid-high (cohort 1c), n=4) | Eosinophils/leukocytes: Below (treatment-emergent nongraded abnormality) (Mid-high (cohort 1c), n=4) | Eosinophils: Above (treatment-emergent nongraded abnormality) (Mid-high (cohort 1c), n=4) | Hyponatremia Grade 2 (treatment-emergent worst toxicity grade) (Mid-high (cohort 1c), n=4) | Lymphocytes: Above (treatment-emergent nongraded abnormality) (Mid-high (cohort 1c), n=4)
3 (33) no. (%): Eosinophils/leukocytes: Above (treatment-emergent nongraded abnormality) (Mid (cohorts 1b,2b,3b), n=9) | Lymphocytes/leukocytes: Above (treatment-emergent nongraded abnormality) (Mid (cohorts 1b,2b,3b), n=9) | Monocytes/leukocytes: Above (treatment-emergent nongraded abnormality) (Mid (cohorts 1b,2b,3b), n=9) | Neutrophils/leukocytes: Below (treatment-emergent nongraded abnormality) (Mid (cohorts 1b,2b,3b), n=9)
3 (25) no. (%): Hyperkalemia Grade 1 (treatment-emergent worst toxicity grade) (Mid (cohorts 1b,2b,3b), n=12)
